Data on 14 compounds can be found in ChEMBL document CHEMBL1143684, “Exploring the structure-activity relationship of the ethylamine portion of 3-iodothyronamine for rat and mouse trace amine-associated receptor 1” (J Med Chem, 2007).

Holding throughout (type): functional, cell-based
Experiment [1] deals with Trace amine-associated receptor 1 (Mus musculus) (UniProt Q923Y8). Kind of experiment: Efficacy at mouse TAAR1 expressed in HEK293 cells assessed as stimulation of cAMP production at 10 uM relative to 3-iodothyronamine.
Experiment [2] deals with Trace amine-associated receptor 1 (Mus musculus, UniProt Q923Y8). As to the kind of experiment: Activity at mouse TAAR1 expressed in HEK293 cells assessed as cAMP production. A digest of the protocol: (§1)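 HEK293 cells stably expressing rat or mouse TAAR1, kept in fresh medium ≥2 h, harvested in KRH, preincubated 20-30 min with 200 µM IBMX. Cells boiled 20 min in acetate buffer. cAMP in cleared lysate read by EFC luminescence kit (18 h dark). Responses given as % of T1AM. EC50 from concentration-response fit, mean ± SEM of N independent triplicate runs.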

The target of experiment [3] is Trace amine-associated receptor 1 (Rattus norvegicus, UniProt Q923Y9). As to the kind of experiment: Activity at rat TAAR1 expressed in HEK293 cells assessed as cAMP production. An outline of the steps: as §1
The target in experiment [4] is Trace amine-associated receptor 1 (Rattus norvegicus) (UniProt Q923Y9). Kind of experiment: Efficacy at rat TAAR1 expressed in HEK293 cells assessed as stimulation of cAMP production at 10 uM relative to 3-iodothyronamine.
The target in experiment [5] is Trace amine-associated receptor 1 (Mus musculus) (UniProt Q923Y8). Kind of experiment: Antagonist activity at mouse TAAR1 expressed in HEK293 cells at 10 uM assessed as inhibition of 3-iodothyronamine-induced cAMP production. Further details: scale not given: the % may be the effect or the level left. A digest of the protocol:
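Cells harvested in Krebs-Ringer-HEPES, preincubated 20-30 min with 200 µM IBMX, then exposed 1 h at 37 °C in KRH with 133 µM IBMX plus test compound at 10 µM (DMSO vehicle; forskolin 10 µM control). Cells lysed by boiling; cAMP measured by enzyme-fragment-complementation luminescence.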

Sequence of Trace amine-associated receptor 1 (Mus musculus, UniProt Q923Y8) (Q923Y8 whole entry): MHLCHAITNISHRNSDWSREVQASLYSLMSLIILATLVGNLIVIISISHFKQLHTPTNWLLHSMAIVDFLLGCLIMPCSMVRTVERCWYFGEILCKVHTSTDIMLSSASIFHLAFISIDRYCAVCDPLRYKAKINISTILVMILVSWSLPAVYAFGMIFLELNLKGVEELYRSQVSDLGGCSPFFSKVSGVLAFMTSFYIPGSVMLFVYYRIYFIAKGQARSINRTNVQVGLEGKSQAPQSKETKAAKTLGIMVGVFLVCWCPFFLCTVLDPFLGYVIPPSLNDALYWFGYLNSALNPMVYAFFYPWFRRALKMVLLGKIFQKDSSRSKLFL
Sequence of Trace amine-associated receptor 1 (Mus musculus) (Q923Y8 whole entry, the tested form may be a part): as the sequence (Q923Y8 whole entry) above
Sequence of Trace amine-associated receptor 1 (Rattus norvegicus, UniProt Q923Y9) (Q923Y9 whole entry): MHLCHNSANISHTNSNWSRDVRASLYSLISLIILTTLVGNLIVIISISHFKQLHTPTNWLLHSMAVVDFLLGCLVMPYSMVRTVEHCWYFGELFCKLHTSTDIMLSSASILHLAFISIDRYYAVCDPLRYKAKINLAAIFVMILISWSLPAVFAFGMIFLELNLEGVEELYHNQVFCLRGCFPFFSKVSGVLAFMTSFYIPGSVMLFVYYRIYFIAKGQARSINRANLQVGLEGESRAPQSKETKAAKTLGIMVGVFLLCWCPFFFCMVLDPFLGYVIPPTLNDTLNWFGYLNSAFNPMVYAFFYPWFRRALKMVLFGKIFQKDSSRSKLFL
Sequence of Trace amine-associated receptor 1 (Rattus norvegicus) (Q923Y9 whole entry): as above

For `C#CC(CN)c1ccc(Oc2ccccc2)cc1` (configuration not stated), the Emax was found to be 79% in experiment [1] and 105% in experiment [4]. In addition, the EC50 was 929 nM in experiment [2] and 41 nM in experiment [3].
The like results for `CC(C)(CN)c1ccc(Oc2ccccc2)cc1` were, in that order, 18%, 13%, over 1000 nM and over 1000 nM.
The like results for `NCC(c1ccccc1)c1ccc(Oc2ccccc2)cc1` (configuration not stated) were, in that order, 35%, 103%, over 1000 nM and 28 nM.
In the same order, the values of `CN(C)CCCNC(=O)c1ccc(Oc2ccccc2)cc1` are 0%, 2%, over 1000 nM and over 1000 nM.
`NCCc1ccc(Oc2ccccc2)c2ccccc12`: the Emax in experiment [1] is 104%; in experiment [4], 113%. In addition, the EC50 in experiment [2] turned out to be 101 nM; in experiment [3], 26 nM.
In the same order, the values of `NCC(c1ccccc1)c1ccc(O)c2ccccc12` (configuration not stated) are 14%, 89%, over 1000 nM and 716 nM.
In the same order, the values of `NCC(Cc1ccccc1)c1ccc(Oc2ccccc2)cc1` (configuration not stated) are 31%, 92%, over 1000 nM and 140 nM.
The like results for `CC(CN)c1ccc(Oc2ccccc2)cc1` (configuration not stated) were, in that order, 72%, 94%, over 1000 nM and 250 nM.
As to `NCCc1ccc(Oc2ccccc2)cc1`, the results for the Emax in experiment [1] and in experiment [4] were 85% and 93%, respectively. Besides, the EC50 stood at 420 nM in experiment [2] and 63 nM in experiment [3].
Take `NCCc1ccc(Oc2ccc(O)cc2)c(I)c1`: the Emax in experiment [1] and in experiment [4] was 100% in each case. In experiment [5], the Activity worked out at 30%. The values for the EC50 in experiment [2] and in experiment [3] were 314 nM and 33 nM, respectively.
With `NCC(c1ccccc1)c1cccc(Oc2ccccc2)c1` (configuration not stated), the maximal response (Emax) came out at 15% in experiment [1] and 131% in experiment [4]. Also, the EC50 in experiment [2] is over 1000 nM; in experiment [3], 19 nM.
The like results for `NCC(c1ccccc1)c1ccc(Oc2ccccc2)c2ccccc12` (configuration not stated) were, in that order, 0%, 100%, over 1000 nM and 52 nM.
`NCC(C#Cc1ccccc1)c1ccc(Oc2ccccc2)cc1` (configuration not stated): the figures for the Emax in experiment [1] and in experiment [4] were 2% and 119%, respectively. Besides, the EC50 in experiment [2] is over 1000 nM; in experiment [3], 62 nM.
On to `COc1ccc(C(CN)c2ccccc2)c2ccccc12` (configuration not stated), for which the Emax in experiment [1] was determined as 14%; in experiment [4], 71%. Further, the values for the EC50 in experiment [2] and in experiment [3] were over 1000 nM and 270 nM, respectively.
